Test results published in ChEMBL document CHEMBL1926577, “Novel 1,3,4-heterodiazole analogues: synthesis and in-vitro antitumor activity” (2012).

How the values were obtained:
Format in all cases: functional
SF-295 = experiment: Growth inhibition of human SF295 cells at 10 uM after 48 hrs by coulter counter method; details: SF-295, 48 h, read-out: GI
Procedure, shortened: (§1)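 NCI 60-cell-line panel, single dose. Compound dissolved first in DMSO, then diluted in phosphate-buffered saline so that every final dilution held under 1% DMSO. Duplicate wells received cells at 6 × 10⁴ cells/ml. Controls held PBS/DMSO at the same dilution. Plates were incubated 48 h at 37 °C under 5% CO₂. Cells were then diluted 10-fold in saline and counted on a Coulter counter, with counts corrected for the dilution. Results are given as percent growth inhibition.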

NCI-H322M = experiment: Growth inhibition of human NCI-H322M cells at 10 uM after 48 hrs by coulter counter method; details: read-out: GI; procedure, shortened: as §1
PC-3 = experiment: Growth inhibition of human PC3 cells at 10 uM after 48 hrs by coulter counter method; details: PC-3, 48 h, read-out: GI; procedure, shortened: as §1
CCRF-CEM = experiment: Growth inhibition of human CCRF-CEM cells at 10 uM after 48 hrs by coulter counter method; details: read-out: GI; procedure, shortened: as §1
HT-29 = experiment: Growth inhibition of human HT-29 cells at 10 uM after 48 hrs by coulter counter method; details: HT-29, 48 h, read-out: GI; procedure, shortened: as §1
HCT-116 = experiment: Growth inhibition of human HCT116 cells at 10 uM after 48 hrs by coulter counter method; details: HCT-116, 48 h, read-out: GI; procedure, shortened: as §1
SK-MEL-5 = experiment: Growth inhibition of human SK-MEL-5 cells at 10 uM after 48 hrs by coulter counter method; details: SK-MEL-5, 48 h, read-out: GI; procedure, shortened: as §1
HL-60(TB) = experiment: Growth inhibition of human HL-60(TB) cells at 10 uM after 48 hrs by coulter counter method; details: HL-60, 48 h, read-out: GI
Procedure, shortened: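 Single-dose screen on the NCI 60-line panel (leukemia subpanel). Compound is dissolved in DMSO and diluted in PBS, with final DMSO below 1%. Duplicate wells hold 6 × 10⁴ cells/ml at 37 °C, 5% CO₂, for 48 h. Cells are counted by Coulter counter after 10-fold saline dilution. Read-out is percent growth versus PBS/DMSO controls, expressed as % growth inhibition.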

SK-MEL-2 = experiment: Growth inhibition of human SK-MEL-2 cells at 10 uM after 48 hrs by coulter counter method; details: SK-MEL-2, 48 h, read-out: GI; procedure, shortened: as §1
BT-549 = experiment: Growth inhibition of human BT549 cells at 10 uM after 48 hrs by coulter counter method; details: BT-549, 48 h, read-out: GI; procedure, shortened: as §1
A498 = experiment: Growth inhibition of human A498 cells at 10 uM after 48 hrs by coulter counter method; details: A498, 48 h, read-out: GI; procedure, shortened: as §1
SF-268 = experiment: Growth inhibition of human SF268 cells at 10 uM after 48 hrs by coulter counter method; details: SF-268, 48 h, read-out: GI; procedure, shortened: as §1
SK-MEL-28 = experiment: Growth inhibition of human SK-MEL-28 cells at 10 uM after 48 hrs by coulter counter method; details: SK-MEL-28, 48 h, read-out: GI; procedure, shortened: as §1
MCF7 = experiment: Growth inhibition of human MCF7 cells at 10 uM after 48 hrs by coulter counter method; details: MCF7, 48 h, read-out: GI; procedure, shortened: as §1
UACC-257 = experiment: Growth inhibition of human UACC257 cells at 10 uM after 48 hrs by coulter counter method; details: UACC-257, 48 h, read-out: GI; procedure, shortened: as §1
786-0 = experiment: Growth inhibition of human 786-0 cells at 10 uM after 48 hrs by coulter counter method; details: 786-0, 48 h, read-out: GI; procedure, shortened: as §1
MDA-MB-435 = experiment: Growth inhibition of human MDA-MB-435 cells at 10 uM after 48 hrs by coulter counter method; details: MDA-MB-435, 48 h, read-out: GI; procedure, shortened: as §1
TK-10 = experiment: Growth inhibition of human TK10 cells at 10 uM after 48 hrs by coulter counter method; details: TK-10, 48 h, read-out: GI; procedure, shortened: as §1
M14 = experiment: Growth inhibition of human M14 cells at 10 uM after 48 hrs by coulter counter method; details: M14, 48 h, read-out: GI; procedure, shortened: as §1
ACHN = experiment: Growth inhibition of human ACHN cells at 10 uM after 48 hrs by coulter counter method; details: read-out: GI; procedure, shortened: as §1
UACC-62 = experiment: Growth inhibition of human UACC62 cells at 10 uM after 48 hrs by coulter counter method; details: UACC-62, 48 h, read-out: GI; procedure, shortened: as §1
NCI/ADR-RES = experiment: Growth inhibition of human NCI/ADR-RES cells at 10 uM after 48 hrs by coulter counter method; details: read-out: GI; procedure, shortened: as §1
SNB-19 = experiment: Growth inhibition of human SNB19 cells at 10 uM after 48 hrs by coulter counter method; details: SNB-19, 48 h, read-out: GI; procedure, shortened: as §1
KM12 = experiment: Growth inhibition of human KM12 cells at 10 uM after 48 hrs by coulter counter method; details: KM12, 48 h, read-out: GI; procedure, shortened: as §1
IGROV-1 = experiment: Growth inhibition of human IGROV1 cells at 10 uM after 48 hrs by coulter counter method; details: IGROV-1, 48 h, read-out: GI; procedure, shortened: as §1
EKVX = experiment: Growth inhibition of human EKVX cells at 10 uM after 48 hrs by coulter counter method; details: read-out: GI; procedure, shortened: as §1
CAKI-1 = experiment: Growth inhibition of human Caki1 cells at 10 uM after 48 hrs by coulter counter method; details: CAKI-1, 48 h, read-out: GI; procedure, shortened: as §1
HCT-15 = experiment: Growth inhibition of human HCT15 cells at 10 uM after 48 hrs by coulter counter method; details: HCT-15, 48 h, read-out: GI; procedure, shortened: as §1
NCI-H226 = experiment: Growth inhibition of human NCI-H226 cells at 10 uM after 48 hrs by coulter counter method; details: NCI-H226, 48 h, read-out: GI; procedure, shortened: as §1
T47D = experiment: Growth inhibition of human T47D cells at 10 uM after 48 hrs by coulter counter method; details: read-out: GI; procedure, shortened: as §1
Malme-3M = experiment: Growth inhibition of human MALME-3M cells at 10 uM after 48 hrs by coulter counter method; details: read-out: GI; procedure, shortened: as §1
MDA-MB-468 = experiment: Growth inhibition of human MDA-MB-468 cells at 10 uM after 48 hrs by coulter counter method; details: MDA-MB-468, 48 h, read-out: GI; procedure, shortened: as §1
K562 = experiment: Growth inhibition of human K562 cells at 10 uM after 48 hrs by coulter counter method; details: K562, 48 h, read-out: GI; procedure, shortened: as §1
A549 = experiment: Growth inhibition of human A549 cells at 10 uM after 48 hrs by coulter counter method; details: A549, 48 h, read-out: GI; procedure, shortened: as §1
SN12C = experiment: Growth inhibition of human SN12C cells at 10 uM after 48 hrs by coulter counter method; details: read-out: GI; procedure, shortened: as §1
NCI-H23 = experiment: Growth inhibition of human NCI-H23 cells at 10 uM after 48 hrs by coulter counter method; details: NCI-H23, 48 h, read-out: GI; procedure, shortened: as §1
SR = experiment: Growth inhibition of human SR cells at 10 uM after 48 hrs by coulter counter method; details: read-out: GI; procedure, shortened: as §1
LOX IMVI = experiment: Growth inhibition of human LOXIMVI cells at 10 uM after 48 hrs by coulter counter method; details: read-out: GI; procedure, shortened: as §1
NCI-H522 = experiment: Growth inhibition of human NCI-H522 cells at 10 uM after 48 hrs by coulter counter method; details: NCI-H522, 48 h, read-out: GI; procedure, shortened: as §1
U-251 = experiment: Growth inhibition of human U251 cells at 10 uM after 48 hrs by coulter counter method; details: U-251, 48 h, read-out: GI; procedure, shortened: as §1
RPMI-8226 = experiment: Growth inhibition of human RPMI8226 cells at 10 uM after 48 hrs by coulter counter method; details: RPMI-8226, 48 h, read-out: GI; procedure, shortened: as §1
SNB-75 = experiment: Growth inhibition of human SNB75 cells at 10 uM after 48 hrs by coulter counter method; details: SNB-75, 48 h, read-out: GI; procedure, shortened: as §1
OVCAR-8 = experiment: Growth inhibition of human OVCAR8 cells at 10 uM after 48 hrs by coulter counter method; details: OVCAR-8, 48 h, read-out: GI; procedure, shortened: as §1
MOLT-4 = experiment: Growth inhibition of human MOLT4 cells at 10 uM after 48 hrs by coulter counter method; details: MOLT-4, 48 h, read-out: GI; procedure, shortened: as §1
UO-31 = experiment: Growth inhibition of human UO31 cells at 10 uM after 48 hrs by coulter counter method; details: UO-31, 48 h, read-out: GI; procedure, shortened: as §1

Q: `O=C(CCN1CCCCC1)Nc1nnc(-c2ccc(Cl)cc2)s1` was tested. Which inhibition of growth at 10 µM (SF-295) did it give?
A: 11%

Q: What about the inhibition of growth at 10 µM (NCI-H322M) of the same molecule?
A: < 10%

Q: And the inhibition of growth at 10 µM (PC-3)?
A: < 10%

Q: What about the inhibition of growth at 10 µM (CCRF-CEM) of the same molecule?
A: < 10%

Q: And the inhibition of growth at 10 µM (HT-29)?
A: < 10%

Q: What about the inhibition of growth at 10 µM (HCT-116) of the same molecule?
A: < 10%

Q: What about the inhibition of growth at 10 µM (SK-MEL-5) of the same molecule?
A: 24.7%

Q: What about the inhibition of growth at 10 µM (HL-60(TB)) of the same molecule?
A: < 10%

Q: What about the inhibition of growth at 10 µM (SK-MEL-2) of the same molecule?
A: < 10%

Q: What about the inhibition of growth at 10 µM (BT-549) of the same molecule?
A: < 10%

Q: And the inhibition of growth at 10 µM (A498)?
A: 11.6%

Q: What about the inhibition of growth at 10 µM (SF-268) of the same molecule?
A: < 10%

Q: And the inhibition of growth at 10 µM (SK-MEL-28)?
A: < 10%

Q: And the inhibition of growth at 10 µM (MCF7)?
A: < 10%

Q: What about the inhibition of growth at 10 µM (UACC-257) of the same molecule?
A: < 10%

Q: What about the inhibition of growth at 10 µM (786-0) of the same molecule?
A: < 10%

Q: What about the inhibition of growth at 10 µM (MDA-MB-435) of the same molecule?
A: < 10%

Q: What about the inhibition of growth at 10 µM (TK-10) of the same molecule?
A: < 10%

Q: What about the inhibition of growth at 10 µM (M14) of the same molecule?
A: < 10%

Q: What about the inhibition of growth at 10 µM (ACHN) of the same molecule?
A: < 10%

Q: What about the inhibition of growth at 10 µM (UACC-62) of the same molecule?
A: < 10%

Q: What about the inhibition of growth at 10 µM (NCI/ADR-RES) of the same molecule?
A: < 10%

Q: And the inhibition of growth at 10 µM (SNB-19)?
A: < 10%

Q: And the inhibition of growth at 10 µM (KM12)?
A: < 10%

Q: And the inhibition of growth at 10 µM (IGROV-1)?
A: < 10%

Q: And the inhibition of growth at 10 µM (EKVX)?
A: 20.4%

Q: What about the inhibition of growth at 10 µM (CAKI-1) of the same molecule?
A: 18.8%

Q: And the inhibition of growth at 10 µM (HCT-15)?
A: < 10%

Q: And the inhibition of growth at 10 µM (NCI-H226)?
A: < 10%

Q: And the inhibition of growth at 10 µM (T47D)?
A: < 10%

Q: And the inhibition of growth at 10 µM (Malme-3M)?
A: 10.7%

Q: What about the inhibition of growth at 10 µM (MDA-MB-468) of the same molecule?
A: < 10%

Q: What about the inhibition of growth at 10 µM (K562) of the same molecule?
A: < 10%

Q: What about the inhibition of growth at 10 µM (A549) of the same molecule?
A: < 10%

Q: And the inhibition of growth at 10 µM (SN12C)?
A: < 10%

Q: And the inhibition of growth at 10 µM (NCI-H23)?
A: < 10%

Q: And the inhibition of growth at 10 µM (SR)?
A: 11.9%

Q: What about the inhibition of growth at 10 µM (LOX IMVI) of the same molecule?
A: < 10%

Q: What about the inhibition of growth at 10 µM (NCI-H522) of the same molecule?
A: 19.5%

Q: And the inhibition of growth at 10 µM (U-251)?
A: 12%

Q: What about the inhibition of growth at 10 µM (RPMI-8226) of the same molecule?
A: < 10%

Q: And the inhibition of growth at 10 µM (SNB-75)?
A: < 10%

Q: What about the inhibition of growth at 10 µM (OVCAR-8) of the same molecule?
A: < 10%

Q: What about the inhibition of growth at 10 µM (MOLT-4) of the same molecule?
A: < 10%

Q: What about the inhibition of growth at 10 µM (UO-31) of the same molecule?
A: 28.6%
